pIC50: −log10 of the molar value.
Columns and labels:
[1] = Cytotoxicity against human CEM cells assessed as inhibition of mitochondrial DNA synthesis; assay type: cell-based; settings: CEM (CCRF-CEM) cells
In short: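 HepG2 or CEM cells incubated 14 days with compound up to 100 μM, ddC as control. Medium and compound replenished on days 7 and 11. Mitochondrial COXII gene and nuclear rDNA measured by multiplex quantitative RT-PCR.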

[2] = target: T1, DNA polymerase alpha catalytic subunit (Homo sapiens, UniProt P09884); test: Inhibition of human DNA polymerase alpha assessed as incorporation of [alpha-32P]dCTP up to 1mM preincubated for 30 mins by whatman DE81 paper binding assay
T1 sequence (P09884 whole entry): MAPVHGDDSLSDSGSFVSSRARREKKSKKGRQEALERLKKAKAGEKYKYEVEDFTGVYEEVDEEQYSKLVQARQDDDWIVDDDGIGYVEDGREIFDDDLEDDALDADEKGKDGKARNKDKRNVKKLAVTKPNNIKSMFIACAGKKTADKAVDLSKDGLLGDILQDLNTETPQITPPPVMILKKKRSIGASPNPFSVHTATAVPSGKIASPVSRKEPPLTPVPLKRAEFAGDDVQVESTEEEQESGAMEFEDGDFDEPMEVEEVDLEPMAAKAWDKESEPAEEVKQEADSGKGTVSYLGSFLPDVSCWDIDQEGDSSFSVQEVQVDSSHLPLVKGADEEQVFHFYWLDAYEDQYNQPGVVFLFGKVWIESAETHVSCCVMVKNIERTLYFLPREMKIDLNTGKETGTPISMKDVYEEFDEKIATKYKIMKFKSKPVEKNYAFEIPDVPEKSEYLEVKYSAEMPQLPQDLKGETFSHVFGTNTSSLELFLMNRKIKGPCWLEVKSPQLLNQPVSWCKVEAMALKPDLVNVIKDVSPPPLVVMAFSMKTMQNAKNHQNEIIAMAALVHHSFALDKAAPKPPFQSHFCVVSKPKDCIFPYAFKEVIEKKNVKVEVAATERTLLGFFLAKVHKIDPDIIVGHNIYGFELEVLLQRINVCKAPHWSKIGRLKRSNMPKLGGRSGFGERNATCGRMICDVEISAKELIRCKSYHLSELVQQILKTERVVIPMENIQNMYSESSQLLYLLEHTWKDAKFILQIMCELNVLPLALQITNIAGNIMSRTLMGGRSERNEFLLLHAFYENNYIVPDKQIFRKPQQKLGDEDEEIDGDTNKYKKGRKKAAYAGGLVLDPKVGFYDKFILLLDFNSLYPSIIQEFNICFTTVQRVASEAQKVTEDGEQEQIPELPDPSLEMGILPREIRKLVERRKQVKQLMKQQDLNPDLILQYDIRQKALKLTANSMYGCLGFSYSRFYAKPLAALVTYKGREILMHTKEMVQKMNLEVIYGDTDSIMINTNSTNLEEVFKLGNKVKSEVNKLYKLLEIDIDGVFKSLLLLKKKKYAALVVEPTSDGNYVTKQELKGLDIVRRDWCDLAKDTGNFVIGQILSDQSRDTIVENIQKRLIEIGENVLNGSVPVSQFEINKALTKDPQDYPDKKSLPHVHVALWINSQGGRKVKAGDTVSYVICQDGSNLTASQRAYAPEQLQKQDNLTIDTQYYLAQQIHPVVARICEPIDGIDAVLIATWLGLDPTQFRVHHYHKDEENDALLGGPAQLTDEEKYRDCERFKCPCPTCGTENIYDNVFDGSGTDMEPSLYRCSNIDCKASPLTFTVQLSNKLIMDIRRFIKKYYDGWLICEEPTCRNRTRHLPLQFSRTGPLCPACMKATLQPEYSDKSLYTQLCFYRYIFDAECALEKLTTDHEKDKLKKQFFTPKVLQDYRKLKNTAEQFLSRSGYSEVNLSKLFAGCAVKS
In short: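 Human DNA polymerase α (20 μg/ml) or γ (50 μg/ml) in 50 mM Tris pH 7.5, 50 mM NaCl, activated calf thymus DNA, 20 μM each dNTP, [α-32P]dCTP, 5 mM MgCl2. Nucleotide inhibitor up to 1 mM. 37°C, quenched with EDTA at 30 min. Product measured by DE81 paper binding; IC50 by nonlinear fit.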

SMILES	CC90 [1]	pIC50 [2]
CC(C)OC(=O)[C@H](C)NP(=O)(OC[C@H]1O[C@@H](n2ccc(=O)[nH]c2=O)[C@](C)(F)[C@@H]1O)Oc1ccccc1 (some centres not stated)	< 3 µM	–
C[C@@]1(F)[C@H](O)[C@@H](COP(=O)(O)OP(=O)(O)OP(=O)(O)O)O[C@H]1n1ccc(=O)[nH]c1=O [GS-461203]	–	3.26
